# This is a sample that favours compounds with a hit; in the whole collection about 3.6% have one here.
# PfHsp90 yeast 2 = reduces growth (ATP signal) of yeast expressing P. falciparum Hsp90 | S. cerevisiae expressing PfHsp90, BacTiter-Glo ATP, 48 h; yeast lacking PDR1 and PDR3 efflux regulators | inhibition, % at 9.4 µM | 310,000 compounds, 0.32% hits;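 active means every replicate shows inhibition above about 80%, whatever the replicate mean, limit read from the data; inconclusive means mean inhibition reaches the set limit but some replicate falls short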;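 further: 0% = DMSO neutral controls and 100% = 20 µM radicicol positive controls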
# T cruzi repl = T. cruzi replication inhibition | inhibition, % (concentration not given with the values) | T. cruzi beta-gal in NIH3T3, luminescence, 90 h | 300,000 compounds, 1.4% hits;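 active means mean inhibition across valid replicates above about 55%, limit read from the data; inconclusive means mean below that limit but half or more replicates reach it; inactive means mean below it, under half of replicates reach it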;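 further: signal also drops with host cell toxicity which is not excluded here; 0% = plate median of DMSO wells and 100% = zero luminescence signal; higher percent means less beta-gal luminescence so fewer parasites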
#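 Read-out: Parasite load inhibition, % | Test system: Mouse NIH/3T3 fibroblasts infected with β-gal-expressing T. cruzi Tulahuen C4 | Amount: 5,000 cells/well | Medium: DMEM, 2% fetal bovine serum | Signal: GalScreen β-gal luminescence, detergent lysis, 60 min | Timing: 3 h attach, ≥90 h co-culture | Also added: Tulahuen C4 trypomastigotes, 5000/well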
# Beta cell apopt = beta cell apoptosis inhibition; INS-1E cytokine-induced death, ATP luminescence, 48 h; percent of positive-control rescue, neutral wells zero; protection from apoptosis, % (test concentration not listed); 300,000 compounds, 0.8% hits;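 active means Every replicate reaches about 75%, or at least half do and their mean reaches it too, limit read from the data; inconclusive means At least half of replicates reach the limit but their mean does not; inactive means Under half of replicates reach the limit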;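 further: 0% = cytokine-treated negative control wells and 100% = positive control rescue; higher means more ATP so stronger rescue from cytokine killing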
# SKKanGAS inh = SKKanGAS growth inhibition. inhibition, % at 7.5 µM. 300,000 compounds, 1.3% hits. AID 1662. S. pyogenes SKKanGAS, kanamycin growth, BacTiter-Glo, 6 h;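 active means mean replicate score, as percent of positive control median, at least 50; inconclusive means mean below 50 but one replicate at or above 50; inactive means mean and every replicate below 50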;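 further: strain carries kanamycin resistance gene driven by streptokinase promoter and grows in 40 µg/ml kanamycin; loss of luminescence reflects streptokinase promoter inhibition or plain growth inhibition; 0% = median of DMSO wells and 100% = positive control at its reference dose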
# HIF act = HIF pathway transcriptional activation; U2OS HRE-luciferase reporter, luminescence; normalized: DMSO 0%, desferrioxamine 100%; activation, % at 7.5 µM (by protocol); 300,000 compounds, 0.32% hits; AID 1910;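 active means mean activation of at least 10% of the iron chelator positive control signal, with at least half of replicates also reaching 10%; inconclusive means mean and replicate majority disagree about reaching 10%; inactive means mean and most replicates under 10%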
# CSC inhib = blocks cancer stem cells | cancer stem cell-like cells viability, luminescence | inhibition, % at 7.5 µM | 300,000 compounds, 1.1% hits | AID 2717; in the data active means inhibition above about 75%; inconclusive means no clear call, values can overlap the other calls; tested in HMLE shEcad cells
# Active calls of the source: *; ? = inconclusive; nt = no result shown.
SMILES,PfHsp90 yeast 2,T cruzi repl,Beta cell apopt,SKKanGAS inh,HIF act,CSC inhib
COc1ccc(/C=C/C(=O)c2c(C)nc3ccccn23)cc1,nt,52.3,nt,51.2*,2.4,-5.9
S=C(N/N=C/c1cccc2ccccc12)Nc1cccc(Cl)c1,-2.4,12.7,7.9,-11.6,219.8*,22.3
FC(F)Oc1ccc(-n2cc(-c3ccc(Cl)cc3)[n+]3c2CCCCC3)cc1,4.0,25.5,14.4,4.2,-1.1,-5.9
CCOC(=O)c1ccc(S(=O)(=O)NNC(=O)COc2ccccc2C)cc1,4.7,-13.4,1.8,2.5,999.5*,1.0
COc1ccc(CN2CCN(C(=O)C3CCC(CNS(=O)(=O)c4ccc(C)cc4)CC3)CC2)c(OC)c1OC (centres undefined),-7.2,56.6*,9.2,-1.8,-0.2,nt
Oc1ccc(CNc2ccccc2)c2cccnc12,13.4,-5.7,105.4*,-2.9,1.1,19.0
CCNc1nc(Cl)nc(NNC(=O)C(C)Oc2ccccc2)n1 (centres undefined),9.3,-9.9,-1.0,2.5,236.0*,-6.4
COc1cccc(NC(=O)Nc2ccc(C)c(Cl)c2)c1,7.2,60.7*,11.6,2.4,1.8,16.3
O=S1(=O)C=C(Sc2nc3cc(Cl)ccc3o2)c2ccccc21,7.9,65.0*,-11.6,?,-7.6,8.7
Cc1nn2c(NCCCN(C)C)c3c(nc2c1-c1ccccc1)CCC3,16.6,68.9*,-2.3,0.6,-0.1,nt
C/C(=N\NC(=O)c1cc2ccccc2cc1O)c1cccs1,10.0,55.1*,1.7,71.1*,2.3,53.6
Cc1cccc(NC(=O)/C=C/c2ccc([N+](=O)[O-])s2)c1,0.4,58.6*,99.2*,10.6,4.1,107.1*
COc1ccc2[nH]c3c(=O)n(/N=C/c4ccc(OC)c(CN5CCCC5)c4)c(C)nc3c2c1,-8.2,64.7*,7.3,72.3*,0.3,2.1
Cc1nn(-c2ccccc2)c(C)c1-c1cc(C(=O)N/N=C/c2ccc(O)cc2)[nH]n1,-31.9,-4.2,24.1,9.2,1.1,75.0*
CN1CCC(N(C)S(=O)(=O)c2ccc(NC(=O)Cc3ccc(F)cc3)cc2)CC1,-6.0,nt,nt,nt,nt,nt
CC1CCN(CC(O)Cn2c3ccccc3c3ccccc32)CC1 (centres undefined),36.9,-24.0,-0.7,-3.4,1.5,1.3
CC(C)n1nc(C(=O)Nc2nnc(SCc3c(Cl)cccc3Cl)s2)c2ccccc2c1=O,-26.6,-12.1,-5.7,63.7*,0.0,36.1
Cc1ccc(S(=O)(=O)N2CCN(C(=O)COC(=O)CCOc3ccc(C(C)(C)C)cc3)CC2)cc1,-0.6,-2.9,-9.8,3.9,-0.4,nt
CCN1CCN(CCCNC(=O)c2ccc(/C=C3/Sc4ccccc4N(Cc4ccccc4F)C3=O)cc2)CC1,5.5,57.2*,4.1,8.1,0.3,103.5*
CCOCCCNc1ncnc2c1[nH]c1ccccc12,39.3,9.4,78.3*,0.1,0.8,-5.2
Cc1ccc(-c2cc(-c3ccccc3)nc(N(C)N)n2)cc1,23.8,-2.3,1.1,67.9*,1.0,19.0
Cn1c(=O)n(Cc2ccc(F)cc2)c(=O)c2c1nc1n2CCCN1C1CCCCC1,8.6,34.0,10.7,11.0,1.7,78.2*
COc1ccc2nc3n(c(=O)c2c1)-c1ccccc1C(=O)NC3Cc1ccccc1 (centres undefined),nt,nt,-2.6,nt,nt,nt
O=C(O)CCN1C(=O)c2ccc(NC(=O)C(c3ccccc3)c3ccccc3)cc2C1=O,-11.5,12.3,1.1,4.2,-0.4,-28.4
Cc1ccc2nc(N3C(=O)C(O)=C(C(=O)c4ccco4)C3c3ccc(O)cc3)sc2c1 (centres undefined),-14.1,-19.6,-4.3,12.5,2.1,-3.7
SMILES,PfHsp90 yeast 2,T cruzi repl,Beta cell apopt,SKKanGAS inh,HIF act,CSC inhib
O=C(N/N=C/c1ccc(Cl)cc1Cl)c1ccc2nc[nH]c2c1,1.9,2.3,-0.5,-6.9,2.6,-2.3
COc1ccc(OC)c2sc(N(CCCN(C)C)C(=O)c3ccc(S(=O)(=O)N4CCc5ccccc5C4)cc3)nc12,nt,59.5*,100.1*,3.9,-8.3,100.5*
Cc1ccc(NC(=O)CSc2nnc(Cc3ccccc3)c(=O)[nH]2)c(C)c1,13.9,7.9,nt,10.8,-0.2,-0.3
O=c1oc2ccccc2c(O)c1Cc1cc(Cl)c2cccnc2c1O,90.0*,-10.9,6.1,84.5*,0.2,?
Cc1ccc(CNCCCn2cnc(C(=O)Nc3ccc(C)c(C)c3)n2)o1,8.6,nt,nt,nt,nt,nt
O=C(Cn1c2[n+](c3ccc(C(F)(F)F)cc31)CCCCC2)c1ccc2c(c1)OCCO2,-1.5,67.7*,-3.0,nt,0.1,-1.6
Cc1cccnc1Sc1c([N+](=O)[O-])ncn1C,nt,-14.0,-2.2,5.3,-0.5,-17.6
COc1ccc(S(=O)(=O)NC(CC(=O)NCCc2ccc(OC)c(OC)c2)C(C)C)cc1 (centres undefined),13.7,18.2,-4.2,-1.1,-0.1,-11.4
O=C(Nc1cccc(Cl)c1)Nc1cccc(C(=O)O)c1,-1.4,-7.5,-7.1,-2.4,11.7*,8.8
COc1cc(/C=C2\CCC(C)C3=C(c4cc(OC)c(OC)c(OC)c4)C(C#N)=C(N)OC32)cc(OC)c1OC (centres undefined),0.1,nt,nt,nt,nt,nt
CSc1ncnc2[nH]ccc12,-10.8,nt,nt,nt,nt,nt
O=C(O)c1cc2ccccc2cc1Nc1ccccc1,-14.5,-12.8,-2.5,-15.6,0.3,3.4
COc1cccc(C(=O)N/N=C/c2ccc(OC3CSC3)cc2)c1,-16.5,-6.6,3.9,-2.7,0.9,64.3
O=C(CCN1C(=O)S/C(=C\c2ccc(F)cc2)C1=O)Nc1ccc(C(=O)O)c(O)c1,7.9,-5.5,1.8,13.9,29.6*,-19.2
O=C(NCC(c1cccs1)N1CCOCC1)c1cc([N+](=O)[O-])cc([N+](=O)[O-])c1 (centres undefined),20.0,73.1*,-3.2,9.9,0.0,11.6
N=c1c(S(=O)(=O)c2ccc(Cl)cc2)cc2c(=O)n3ccccc3nc2n1CCc1ccccc1,nt,57.9*,2.9,15.5,-0.3,19.4
Cc1ccc(/C=N/NC(=O)c2ccncc2)s1,-8.4,-7.7,-6.4,-2.5,0.0,-2.5
C=C(C)COc1ccc(-c2ncncc2-c2ccc(Br)cc2)c(O)c1,-9.2,44.5,7.0,9.0,-1.0,6.6
Cc1noc(/C=C/N(C)C)c1S(=O)(=O)N1CCN(c2ccc(F)cc2)CC1,-23.1,-1.8,0.8,23.8,0.4,3.5
O=C(CCN1C(=O)S/C(=C/c2ccc(F)cc2)C1=O)Nc1ccc(O)c(C(=O)O)c1,-16.7,-4.1,-0.1,6.4,0.1,-22.7
COC(=O)c1c(C)oc2ccc(N(C(=O)c3ccncc3)S(=O)(=O)c3ccc4ccccc4c3)cc12,-54.0,-33.9,105.5*,15.0,1.5,7.9
S=c1nc[nH]c2nc[nH]c12,5.9,?,-1.9,-4.9,3.1,84.3*

# Source: PubChem
